Measured values of several laboratories.
Sample: plasma
Route: intravenous

| system | conditions | Vd [L/kg] | SMILES |
| --- | --- | --- | --- |
| rat | 2 mg/kg | 5 | C[C@]1(O)CCCN(c2nc(Nc3ccc(S(=O)(=O)N[C@@H]4CCN(CC5CCN(c6ccc(C7CCC(=O)NC7=O)cc6F)CC5)C[C@H]4F)cc3F)ncc2C(F)(F)F)C1 (stereo partly shown) |
| male Sprague-Dawley rat | 1 mg/kg | 4.3 | CC(C)(N)COCC(=O)N1CCC[C@H](C(=O)NCc2nc(-c3ccc(C(F)(F)F)cc3)cs2)C1 |
| male Sprague-Dawley rat | 1 mg/kg | 1.1 | [2H]c1cc(C)c(NC(=O)c2cnc(Nc3cc(N4CC[C@H](O)C4)nc(C)n3)s2)c(Cl)c1 |
| rat | 2 mg/kg | 3 | Cc1cc(S(=O)(=O)N[C@H]2CC[C@H](CN3CCN(c4ccc(C5CCC(=O)NC5=O)c(Cl)c4)CC3)CC2)ccc1Nc1ncc(C(F)(F)F)c(N2CCC[C@](C)(O)C2)n1 (stereo partly shown) |
| rat | 3 mg/kg | 2.8 | C=CCn1c(=O)c2cnc(Nc3ccc(N4CCN(C)CC4)cc3)nc2n1-c1ccc2c(n1)[C@@](O)(CC)CC2 |
| female Sprague-Dawley rat | 5 mg/kg | 441 | COc1ccc(N(Cc2csc(-c3ccccc3)n2)C(=O)CCCCCC(=O)NO)cc1 |
| male Sprague-Dawley rat | 1 mg/kg | 0.3 | CCOCC(=O)N1CCC[C@H](C(=O)NCc2nc(-c3ccc(C)nc3)cs2)C1 |
| male Sprague-Dawley rat | 11.25 mg/kg | 2.39 | Cn1c(=O)c2[nH]cnc2n(C)c1=O |
| male Sprague-Dawley rat | 1 mg/kg | 4.8 | [2H]c1cc(C)c(NC(=O)c2cnc(Nc3cc(N4CCC(O)CC4)nc(C)n3)s2)c(Cl)c1 |
| rat | 2 mg/kg | 7 | Cc1cc(S(=O)(=O)N[C@]2(C)C[C@@H](N3CCN(CC4CCN(c5ccc6c(c5F)n(C)c(=O)n6C5CCC(=O)NC5=O)CC4)CC3)C2)ccc1Nc1ncc(C(F)(F)F)c(N2CCC[C@](C)(O)C2)n1 (stereo partly shown) |
| male Sprague-Dawley rat | 1 mg/kg, single dose | 2.4 | Cc1nc(Nc2ncc(C(=O)Nc3c(C)cccc3Cl)s2)cc(N2CCN(CCO)CC2)n1 |
| male Sprague-Dawley rat | 1 mg/kg | 0.18 | COCC(=O)N1CCC[C@H](C(=O)NCc2nc(-c3ccccc3)cs2)C1 |
| male Sprague-Dawley rat | 1 mg/kg | 0.9 | Cc1nc(Nc2ncc(C(=O)Nc3c(C)cccc3Cl)s2)cc(N2CC[C@H](O)C2)n1 |
| rat | 2 mg/kg | 4 | C[C@]1(O)CCCN(c2nc(Nc3ccc(S(=O)(=O)N[C@H]4CC[C@H](CN5CCN(c6ccc(C7CCC(=O)NC7=O)cc6F)CC5)CC4)cc3F)ncc2C(F)(F)F)C1 (stereo partly shown) |
| male Sprague-Dawley rat | 1 mg/kg | 16.4 | Cc1nc(Nc2ncc(C(=O)Nc3c(C)cccc3Cl)s2)cc(N2CC[C@H](N)C2)n1 |
| male Sprague-Dawley rat | 1 mg/kg | 0.43 | CCOCC(=O)N1CCC[C@H](C(=O)NCc2nc(-c3ccc(C#N)nc3)cs2)C1 |
